The values that follow come from ChEMBL document CHEMBL3351231, “Structure and antimicrobial activity of phloroglucinol derivatives from Achyrocline satureioides” (2015).

Values after ≈ are worked out from the molar mass of the structure shown.

Assay [1] concerns Escherichia coli. The assay is described as follows: Antimicrobial activity against Escherichia coli ATCC 35218 after 24 hrs by broth microdilution method. It counts as functional. To be noted: ATCC 35218, 24 h. Summed up:
(§1)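 Strains kept at −80 °C in BHI broth with 20% glycerol and revived on BHI at 37 °C overnight. NCCLS standard broth microdilution with 1:2 serial dilutions from 1 to 128 μM and an inoculum of 1 × 10⁵ CFU/mL. Ampicillin and kanamycin served as controls.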
(Broth dilution looks for growth in wells or tubes with falling amounts of substance.)

In assay [2] the test system is Staphylococcus aureus. The assay is described as follows: Antimicrobial activity against methicillin-resistant and vancomycin-intermediate Staphylococcus aureus NRS402 after 24 hrs by broth microdilution method. The conditions noted are these: NRS402, 24 h. Type of assay: functional. The essentials:
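Broth microdilution per NCCLS standard; strain stored at -80 °C in BHI broth with 20% glycerol, revived on BHI at 37 °C overnight. […] Ampicillin and kanamycin included as controls.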

The subject of assay [3] is Enterococcus faecalis. The experiment in a line: Antimicrobial activity against Enterococcus faecalis ATCC 29212 after 24 hrs by broth microdilution method. It counts as functional. The conditions noted are these: ATCC 29212, 24 h. Summed up: as §1
The test system of assay [4] is Staphylococcus aureus. The assay is described as follows: Antimicrobial activity against methicillin-sensitive Staphylococcus aureus ATCC 25923 after 24 hrs by broth microdilution method. To be noted: ATCC 25923, 24 h.
The subject of assay [5] is Saccharomyces cerevisiae. The experiment in a line: Antimicrobial activity against Saccharomyces cerevisiae BY4741 after 24 hrs by broth microdilution method. It counts as functional. The conditions noted are these: BY4741, 24 h.
The subject of assay [6] is Candida albicans. The assay is described as follows: Antimicrobial activity against Candida albicans […] after 24 hrs by broth microdilution method. Type of assay: functional.
Assay [7] concerns Nakaseomyces glabratus. The assay is described as follows: Antimicrobial activity against Candida glabrata ATCC 9984 after 24 hrs by broth microdilution method. Type of assay: functional. To be noted: ATCC 9984, 24 h.

Take `CCc1[nH]c(=O)c(Cc2c(O)c3c(c(C(=O)[C@@H](C)CC)c2O)OC(C)(C)C=C3)c(O)c1C`: the MIC in assay [1] was over 128 µM; in assay [2], 32 µM (≈ 14.1 µg/mL); in assay [3] it was over 128 µM; in assay [4], 32 µM (≈ 14.1 µg/mL).
As for `CC1(C)S[C@@H]2[C@H](NC(=O)[C@H](N)c3ccccc3)C(=O)N2[C@H]1C(=O)O` [AMPICILLIN], the minimal inhibitory concentration (MIC) in assay [1] was over 128 µM; in assay [2] it was 120 µM (≈ 41.9 µg/mL); in assay [3], 8.8 µM (≈ 3.07 µg/mL); in assay [4], under 1 µM.
Regarding `CCc1oc(=O)c(Cc2c(O)c(C(=O)[C@@H](C)CC)c3c(c2OC)C=CC(C)(C)O3)c(OC)c1C`, the MIC in assay [1], in assay [2], in assay [3] and in assay [4] was over 128 µM throughout.
Turning to `CCc1oc(=O)c(Cc2c(OC(C)=O)c3c(c(C(=O)[C@@H](C)CC)c2OC(C)=O)OC(C)(C)C=C3)c(OC(C)=O)c1C`, the MIC in assay [1], in assay [2], in assay [3] and in assay [4] was over 128 µM each time.
Turning to `CCc1oc(=O)c(Cc2c(O)c3c(c(C(=O)[C@@H](C)CC)c2O)OC(C)(C)[C@@H](O)C3)c(O)c1C`, the minimum inhibitory concentration (MIC) in assay [1], in assay [2], in assay [3], in assay [5], in assay [6] and in assay [7] was over 128 µM throughout. The same compound gave an MIC in assay [4] of over 128 µM.
Turning to `NC[C@H]1O[C@H](O[C@H]2[C@H](O)[C@@H](O[C@H]3O[C@H](CO)[C@@H](O)[C@H](N)[C@H]3O)[C@H](N)C[C@@H]2N)[C@H](O)[C@@H](O)[C@@H]1O` [KANAMYCIN], the minimum inhibitory concentration (MIC) in assay [1] is over 128 µM; in assay [2], 240 µM (≈ 116 µg/mL); in assay [3] it was 360 µM (≈ 174 µg/mL); in assay [4] it was 2.8 µM (≈ 1.36 µg/mL).
Take `CCc1oc(=O)c(Cc2c(O)c3c(c(C(=O)[C@@H](C)CC)c2O)OC(C)(C)C=C3)c(O)c1C`: the MIC in assay [1] is over 128 µM; in assay [2] it was 64 µM (≈ 28.3 µg/mL); in assay [3] it was over 128 µM; in assay [5] it was over 128 µM; in assay [6], over 128 µM; in assay [7], over 128 µM. The MIC in assay [4] came out at 64 µM (≈ 28.3 µg/mL).
Consider `CCc1oc(=O)c(Cc2c(O)c(CCC(C)C)c(O)c(C(=O)[C@@H](C)CC)c2O)c(O)c1C`, for which the MIC in assay [1] is over 128 µM; in assay [2], 4 µM (≈ 1.79 µg/mL); in assay [3], 32 µM (≈ 14.3 µg/mL); in assay [4], 4 µM (≈ 1.79 µg/mL).
Take `CCc1oc(=O)c(Cc2c(O)c3c(c(C(=O)[C@@H](C)CC)c2O)OC(C(C)(C)O)C3)c(O)c1C` (some centres not stated): the MIC in assay [1], in assay [2], in assay [3] and in assay [4] was over 128 µM in each case.
For `CCc1oc(=O)c(Cc2c(O)c3c(c(C(=O)[C@@H](C)CC)c2O)OC(C)(C)C(Br)=C3)c(O)c1C`, the MIC is over 128 µM in assay [1], 8 µM (≈ 4.17 µg/mL) in assay [2], over 128 µM in assay [3] and 16 µM (≈ 8.34 µg/mL) in assay [4].
As for `CCc1oc(=O)c(Cc2c(O)c3c(c(C(=O)[C@@H](C)CC)c2O)OC(C)(C)CC3)c(O)c1C`, the MIC in assay [1], in assay [2], in assay [3] and in assay [4] was over 128 µM throughout.
As to `C=C(C)C(O)Cc1c(O)c(C(=O)C(C)CC)c(O)c2c1oc1c(C(=O)C(C)CC)c(O)c(CC=C(C)C)c(O)c12` (configuration not stated) [ACHYROFURAN], the minimum inhibitory concentration (MIC) is over 128 µM in assay [1]; under 1 µM in assay [2]; 2 µM (≈ 1.11 µg/mL) in assay [3]; over 128 µM in assay [5]; over 128 µM in assay [6]; over 128 µM in assay [7]. The MIC in assay [4] was under 1 µM.
As for `C=C(C)C(O)Cc1c(O)c(C(=O)[C@@H](C)CC)c2oc3c4c(c(C(=O)[C@@H](C)CC)c(O)c3c2c1O)OC(C)(C)C=C4` (some centres not stated), the MIC in assay [1] is over 128 µM; in assay [2], 32 µM (≈ 17.6 µg/mL); in assay [3] it was 64 µM (≈ 35.2 µg/mL); in assay [5], over 128 µM; in assay [6], over 128 µM; in assay [7] it was over 128 µM. The minimum inhibitory concentration (MIC) in assay [4] amounted to 32 µM (≈ 17.6 µg/mL).
In the case of `CCc1oc(OC)c(Cc2c(O)c3c(c(C(=O)[C@@H](C)CC)c2O)OC(C)(C)C=C3)c(=O)c1C`, the MIC in assay [1], in assay [2], in assay [3] and in assay [4] was over 128 µM throughout.
`CCc1oc(OC)c(Cc2c(O)c(C(=O)[C@@H](C)CC)c3c(c2OC)C=CC(C)(C)O3)c(=O)c1C`: the MIC in assay [1], in assay [2], in assay [3] and in assay [4] was over 128 µM throughout.
`COc1c(-c2ccccc2)oc2c(OC)c(O)cc(O)c2c1=O` [GNAPHALIIN]: the minimum inhibitory concentration (MIC) in assay [1], in assay [2], in assay [3], in assay [5], in assay [6] and in assay [7] was over 128 µM throughout. The same compound returned an MIC in assay [4] of over 128 µM.
Turning to `C=C(C)[C@@H]1Cc2c(O)c(Cc3c(O)c(C)c(CC)oc3=O)c(O)c(C(=O)[C@@H](C)CC)c2O1`, the MIC in assay [1] was over 128 µM; in assay [2], 64 µM (≈ 28.3 µg/mL); in assay [3], 64 µM (≈ 28.3 µg/mL); in assay [5], over 128 µM; in assay [6] it was over 128 µM; in assay [7], over 128 µM. In addition, the MIC in assay [4] was 32 µM (≈ 14.2 µg/mL).
Regarding `CCc1oc(=O)c(Cc2c(O)c(CC=C(C)C)c(O)c(C(=O)[C@@H](C)CC)c2O)c(O)c1C`, the MIC in assay [1] is over 128 µM; in assay [2], 8 µM (≈ 3.56 µg/mL); in assay [3] it was 64 µM (≈ 28.4 µg/mL); in assay [5] it was over 128 µM; in assay [6], over 128 µM; in assay [7], over 128 µM. Besides, inhibition of growth in assay [4] (MIC) required 8 µM (≈ 3.56 µg/mL).
For the compound `CCc1oc(=O)c(Cc2c(O)c(C(=O)[C@@H](C)CC)c3c(c2O)C2OC2C(C)(C)O3)c(O)c1C` (some centres not stated), the MIC in assay [1], in assay [2], in assay [3] and in assay [4] was over 128 µM throughout.

Broadly, the MIC is the smallest concentration in the dilution series that meets the test's criterion for growth inhibition. A lower MIC goes with inhibition by little substance.
